Assay results taken from ChEMBL document CHEMBL4811241, “Revisiting Pyrazolo[3,4-d]pyrimidine Nucleosides as Anti-Trypanosoma cruzi and Antileishmanial Agents” (J Med Chem, 2021).
pEC50, pIC50: −log10 of the molar value.

Assays:
[1] = Cytotoxicity against human MRC-5 SV2 cells assessed as reduction in cell growth measured after 3 days by resazurin dye based fluorometric analysis; settings: time 3 day
Trypanosoma cruzi [2] = experiment: Antitrypanosomal activity against nifurtimox-sensitive Trypanosoma cruzi Tulahuen CL2 infected in human MRC-5 SV2 cells assessed as inhibition of parasite growth measured after 7 days by spectrophotometric analysis; type: functional, organism-based; settings: Tulahuen CL2, MRC-5 SV2, 168 h
[3] = Selectivity index, ratio of CC50 for Swiss mouse peritoneal macrophages to IC50 for antileishmanial activity against amastigote form of Leishmania infantum MHOM/MA(BE)/67 infected in Swiss mouse peritoneal macrophages; type: toxicity; settings: read-out: Ratio CC50/IC50
Outline: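 Ratio of macrophage CC50 to L. infantum amastigote IC50, both taken from the same 5-day macrophage assay.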

[4] = Selectivity index, ratio of CC50 for human MRC-5 SV2 cells to IC50 for antitrypanosomal activity against nifurtimox-sensitive Trypanosoma cruzi Tulahuen CL2 infected in human MRC-5 SV2 cells; type: toxicity, cell-based; settings: read-out: Ratio CC50/IC50
Outline: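 Ratio of MRC-5SV2 CC50 (3-day resazurin assay) to IC50 against T. cruzi amastigotes in MRC-5SV2 cells (7-day CPRG assay).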

[5] = Cytotoxicity against Swiss mouse peritoneal macrophages assessed as cell detachment, lysis and granulation measured after 5 days by microscopic analysis; type: cell-based, Peritoneal macrophage; settings: time 5 day
Outline: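 Scored within the Leishmania macrophage assay over 5 days: detachment, lysis and granulation judged semi-quantitatively by microscopy across at least 500 cells. CC50 derived from % reduction in normal cells versus untreated wells.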

Leishmania infantum = experiment: Antileishmanial activity against amastigote form of Leishmania infantum MHOM/MA(BE)/67 infected in Swiss mouse peritoneal macrophages assessed as reduction in parasite growth treated at 2 hrs post-infection and measured after 5 days by Giemsa staining based microscopic analysis; type: functional, organism-based; settings: MHOM/MA(BE)/67, Peritoneal macrophage
Outline: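 Swiss mouse peritoneal macrophages, harvested after 2-day potato-starch stimulation, infected 48 h after plating; compounds added 2 h post-infection.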

[6] = test system: Trypanosoma brucei rhodesiense; experiment: Antitrypanosomal activity against Trypanosoma brucei rhodesiense STIB900 measured after 6 hrs by alamar blue dye based fluorimetry analysis; type: functional, organism-based; settings: STIB900, 6 h
Trypanosoma cruzi [7] = experiment: Antitrypanosomal activity against Trypanosoma cruzi Y bloodstream trypomastigotes assessed as inhibition of parasite growth incubated for 24 hrs by light microscopy; type: functional, organism-based
Trypanosoma cruzi [8] = experiment: Antitrypanosomal activity against intracellular amastigote form of Trypanosoma cruzi Y infected in Swiss Webster mouse cardiomyocytes assessed as inhibition of parasite growth incubated for 48 hrs by Giemsa staining based microscopic analysis; type: functional, organism-based; settings: Cardiac muscle cell
Outline: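 Primary 2D mouse embryo cardiac cell cultures, infected for 24 h, then washed and exposed for 48 h at 37 °C to a serial dilution. Cells fixed and stained with Giemsa; infected cells and parasites per infected cell scored in 200 host cells. Activity expressed from the inhibition index; two independent experiments run in duplicate.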

[9] = Cytotoxicity against Swiss Webster mouse 2D cardiomyocytes assessed as reduction in cell viability measured after 48 hrs by PrestoBlue assay; design: species or system Cardiac Muscle Cell; settings: read-out: LC50
Outline: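 Mouse embryo heart cells as monolayer (2D) or 3D aggregates (25 × 10³ cells/well on 1% agarose). Uninfected cultures exposed 48 h to rising concentrations. Morphology checked by light microscopy; viability read by PrestoBlue; CC₅₀ determined.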

Structure (SMILES)	CC50 at 72 h [1] [µM]	pIC50 (Trypanosoma cruzi [2])	selectivity ratio [3]	selectivity ratio [4]	CC50 at 120 h [5] [µM]	pIC50 (Leishmania infantum)	pEC50 [6]	pIC50 (Trypanosoma cruzi [7])	pIC50 (Trypanosoma cruzi [8])	CC50 at 48 h [9] [µM]
Nc1ncnc2c1c(-c1c[nH]nn1)nn2[C@@H]1O[C@H](CO)[C@@H](O)[C@H]1O	0.6	6.37	> 1	1	> 64	4.37	–	–	–	–
Nc1ncnc2c1c(-c1ccc(Cl)cc1Cl)nn2[C@@H]1O[C@H](CO)[C@@H](O)[C@H]1O	> 64	5.22	> 1	> 11	> 64	4.28	–	–	–	–
C#Cc1nn([C@@H]2O[C@H](CO)[C@@H](O)[C@H]2O)c2ncnc(N)c12	≥ 46.5	5.56	1	20	≥ 8	4.98	–	–	–	–
C=C(C)c1nn([C@@H]2O[C@H](CO)[C@@H](O)[C@H]2O)c2ncnc(N)c12	0.35	4.53	1	< 1	32	4.62	–	–	–	–
Nc1ncnc2c1ccn2[C@@H]1O[C@H](CO)[C@@H](O)[C@H]1O [TUBERCIDIN]	–	–	–	–	–	–	7.44	–	–	–
Nc1ncnc2c1c(C(=O)Nc1ccccc1)nn2[C@@H]1O[C@H](CO)[C@@H](O)[C@H]1O	> 64	< 4.19	1	–	32	4.49	–	–	–	–
Nc1ncnc2c1c(Oc1ccccc1)nn2[C@@H]1O[C@H](CO)[C@@H](O)[C@H]1O	> 64	< 4.19	> 2	–	> 64	4.49	–	–	–	–
Nc1ncnc2c1c(C#Cc1ccccc1)nn2[C@@H]1O[C@H](CO)[C@@H](O)[C@H]1O	> 64	4.53	> 1	> 2	> 64	4.31	–	–	–	–
Nc1ncnc2c1c(-c1ccncc1)nn2[C@@H]1O[C@H](CO)[C@@H](O)[C@H]1O	> 64	4.67	> 3	> 3	> 64	4.60	–	–	–	–
C=Cc1nn([C@@H]2O[C@H](CO)[C@@H](O)[C@H]2O)c2ncnc(N)c12	> 64	< 4.19	3	–	32	4.90	–	–	–	–
Nc1ncnc2c1c(Br)nn2[C@@H]1O[C@H](CO)[C@@H](F)[C@H]1O	0.23	5.97	1	–	0.13	7.10	–	–	–	–
Nc1ncnc2c1c(I)nn2[C@@H]1O[C@H](CO)[C@@H](O)[C@H]1O	25.4	4.90	> 2	2	> 64	4.60	–	–	–	–
Oc1ncnc2[nH]ncc12 [ALLOPURINOL]	> 64	5.01	> 18	> 7	> 64	5.45	–	–	–	–
Cc1ccc(-c2nn([C@@H]3O[C@H](CO)[C@@H](O)[C@H]3O)c3ncnc(N)c23)s1	> 64	5.15	> 1	> 9	> 64	≤ 4.49	–	–	–	–
Nc1ncnc2c1ccn2[C@@H]1O[C@H](CO)C[C@H]1O	–	–	–	–	–	–	9.28	–	–	–
Nc1ncnc2c1c(-c1ccccn1)nn2[C@@H]1O[C@H](CO)[C@@H](O)[C@H]1O	36.4	4.52	1	1	> 64	≤ 4.29	–	–	–	–
NC(=O)c1nn([C@@H]2O[C@H](CO)[C@@H](O)[C@H]2O)c2ncnc(N)c12	0.25	6.60	1	1	8	5.09	–	–	–	–
O=c1[nH]cnc2c1cnn2[C@@H]1O[C@H](CO)[C@@H](O)[C@H]1O	> 64	5.14	10	9	> 64	5.18	–	–	–	–

Structure (SMILES)	CC50 at 72 h [1] [µM]	pIC50 (Trypanosoma cruzi [2])	selectivity ratio [3]	selectivity ratio [4]	CC50 at 120 h [5] [µM]	pIC50 (Leishmania infantum)	pEC50 [6]	pIC50 (Trypanosoma cruzi [7])	pIC50 (Trypanosoma cruzi [8])	CC50 at 48 h [9] [µM]
Nc1ncnc2c1c(Br)nn2[C@@H]1O[C@H](CO)[C@@H](O)[C@H]1O	> 64	5.36	> 2	> 15	> 64	4.53	–	–	–	–
Nc1ncnc2c1c(C(F)F)nn2[C@@H]1O[C@H](CO)[C@@H](O)[C@H]1O	2.42	5.08	1	< 1	0.25	6.60	–	–	–	–
Nc1ncnc2c1cnn2[C@@H]1O[C@H](CO)[C@@H](O)[C@H]1O	> 64	6.54	> 60	> 219	> 64	5.97	–	< 4.09	5.61	> 500
Nc1ncnc2[nH]ncc12	2.46	6.24	> 355	5	> 64	6.74	–	–	–	–
CCOc1cc(-c2nn([C@@H]3O[C@H](CO)[C@@H](O)[C@H]3O)c3ncnc(N)c23)ccc1Cl	> 64	4.34	–	> 1	> 64	< 4.19	–	–	–	–
N#Cc1nn([C@@H]2O[C@H](CO)[C@@H](O)[C@H]2O)c2ncnc(N)c12	34.6	6.02	> 8	36	> 64	5.10	–	–	–	–
Nc1ncnc2c1c(-c1ccc(C(F)(F)F)cc1)nn2[C@@H]1O[C@H](CO)[C@@H](O)[C@H]1O	> 64	5.20	> 1	> 10	> 64	4.24	–	–	–	–
Nc1ncnc2c1c(Cl)nn2[C@@H]1O[C@H](CO)[C@@H](O)[C@H]1O	> 64	5.54	> 1	> 22	> 64	< 4.19	–	–	–	–
Nc1ncnc2c1c(CCc1ccccc1)nn2[C@@H]1O[C@H](CO)[C@@H](O)[C@H]1O	> 64	4.28	–	> 1	> 64	< 4.19	–	–	–	–
Cc1nn([C@@H]2O[C@H](CO)[C@@H](O)[C@H]2O)c2ncnc(N)c12	57.5	5.33	1	12	40	4.49	–	–	–	–
NCc1nn([C@@H]2O[C@H](CO)[C@@H](O)[C@H]2O)c2ncnc(N)c12	59.3	4.95	4	5	8	5.70	–	–	–	–
Cc1ccc(-c2nn([C@@H]3O[C@H](CO)[C@@H](O)[C@H]3O)c3ncnc(N)c23)cc1	> 64	5.75	–	> 36	> 64	< 4.19	–	–	–	–
Nc1ncnc2c1c(-c1ccc(Cl)cc1)nn2[C@H]1C[C@H](O)[C@@H](CO)O1	> 64	5.60	1	> 22	≥ 32	≤ 4.49	–	–	–	–
Nc1ncnc2c1c(/C=C/c1ccccc1)nn2[C@@H]1O[C@H](CO)[C@@H](O)[C@H]1O	> 64	4.78	> 1	> 4	> 64	4.29	–	–	–	–
Nc1ncnc2c1c(N)nn2[C@@H]1O[C@H](CO)[C@@H](O)[C@H]1O	23	5.12	1	3	8	5.17	–	–	–	–
CNc1nn([C@@H]2O[C@H](CO)[C@@H](O)[C@H]2O)c2ncnc(N)c12	> 64	< 4.19	> 1	–	> 64	4.29	–	–	–	–
Nc1ncnc2c1c(-c1ccc([N+](=O)[O-])cc1)nn2[C@@H]1O[C@H](CO)[C@@H](O)[C@H]1O	> 64	4.99	–	> 6	> 64	< 4.19	–	–	–	–
